Residue numbers refer to the chain shown, from its start.
What was measured:
[1] = test system: MDA-MB-231 cells; assay: MTT assay, cell proliferation; type: cell-based, human; details: for inhibition of cell proliferation: MDA-MB-231, 25 to 50 μM, 24 h, MTT, Fig. 4; for cell growth inhibition compared to non-acetylated precursors 5 and 7: MDA-MB-231, Fig. 4
In short: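 MDA-MB-231 cells were grown in RPMI 1640 with 10% FBS and penicillin/streptomycin at 37°C, 5% CO2. Triplicate wells were treated with test compound (25 or 50 μM) for 24 h. The medium was aspirated, then MTT (1 mg/ml) was added for 3 h at 37°C. The formazan was dissolved in DMSO and absorbance read at 540 nm.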

[2] = test system: cancer cell lines; details: a number of cancer cell lines; cited from earlier work
[3] = test system: proteasome chymotrypsin-like activity; details: cited from earlier work
[4] = biological target: T1, 26S proteasome in MDA-MB-231 cell extract (Homo sapiens, UniProt P28074); assay: Proteasomal chymotrypsin-like activity in MDA-MB-231 cell extract; type: biochemical; details: for inhibition of proteasomal activity: MDA-MB-231 cell lysate with high COMT activity, 1-10 μM, 2 h, Fig. 3A; for change of proteasome inhibitory activity with COMT inhibitor DNC: lysate pre-treated with 10 μM DNC for 20 minutes, Fig. 3B
T1 sequence (P28074 60-263): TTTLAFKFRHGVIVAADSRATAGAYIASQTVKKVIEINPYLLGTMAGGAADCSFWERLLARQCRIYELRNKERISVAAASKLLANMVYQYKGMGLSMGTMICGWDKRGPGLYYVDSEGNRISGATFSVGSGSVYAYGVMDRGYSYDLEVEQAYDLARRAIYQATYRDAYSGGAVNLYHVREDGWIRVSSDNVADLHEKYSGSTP
In short: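 MDA-MB-231 cell extract (5.7 μg; lysate with high COMT activity) incubated with 20 μM Suc-LLVY-AMC in 20 mM Tris–HCl pH 7.5 with test compound at various concentrations or solvent, 2 h, 37°C. Chymotrypsin-like activity was measured by fluorescence at 355/460 nm. In the COMT-blocked arm, the extract was pre-treated 20 min with 10 μM 3,5-dinitrocatechol, then co-incubated with test compound for 2 h.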

[5] = biological target: T2, purified rabbit 20S proteasome (Oryctolagus cuniculus, UniProt G1T4Q9); assay: Inhibition of purified 20S proteasome chymotrypsin-like activity; type: biochemical; details: for proteasome inhibition: even at 50 μM, Fig. 2A
T2 sequence (G1T4Q9 60-263): T1 sequence (P28074 60-263) with E197D
In short: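 Purified rabbit 20S proteasome (35 ng) incubated with 20 μM Suc-LLVY-AMC in 20 mM Tris–HCl pH 7.5, with test compound at various concentrations or solvent, for 2 h at 37°C. Chymotrypsin-like activity was read as fluorogenic substrate hydrolysis at 355 nm excitation and 460 nm emission.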

[6] = test system: proteasome in MDA-MB-231 cells; assay: Accumulation of ubiquitinated proteins, Western blotting; type: cell-based, human; details: MDA-MB-231, 50 μM, 22 hours, compared with compound 6 and Pro-EGCG (4), Fig. 6
In short: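 MDA-MB-231 cells (ATCC; RPMI 1640 with 10% FBS, penicillin/streptomycin; 37°C, 5% CO2) exposed to 50 μM test compound for 22 h. Extracted proteins were analysed by Western blot with antibodies against ubiquitinated proteins, with actin as loading reference.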

## CC(=O)Oc1cc(OC(C)=O)c2c(c1)O[C@H](c1cc(OC(C)=O)c(OC(C)=O)c(OC(C)=O)c1)[C@H](OC(=O)c1cc(OC(C)=O)c(OC(C)=O)c(OC(C)=O)c1)C2 [compound 4, peracetate of (-)-EGCG]
[1]
  inhibition of cell proliferation: 0 to 32%
[2]
  growth inhibitory activity relative to EGCG: enhanced growth inhibitory activity
[3]
  activity as a proteasome inhibitor: not active

## O=C(O[C@H]1Cc2ccccc2C[C@H]1OC(=O)c1cc(O)cc(O)c1)c1cc(O)cc(O)c1 [compound 7]
[4]
  inhibition of proteasomal activity: 18-51%
  change of proteasome inhibitory activity with COMT inhibitor DNC: only slightly increased

## CC(=O)Oc1cc(C(=O)O[C@H]2Cc3ccccc3C[C@H]2OC(=O)c2cc(OC(C)=O)c(OC(C)=O)c(OC(C)=O)c2)cc(OC(C)=O)c1OC(C)=O [compound 6]
[1]
  inhibition of cell proliferation: about 50%
  cell growth inhibition compared to non-acetylated precursors 5 and 7: more potent

## O=C(O[C@H]1Cc2ccccc2C[C@H]1O)c1cc(O)cc(O)c1 [compound 21]
[5]
  proteasome inhibition: not active

## O=C(O[C@H]1Cc2ccccc2C[C@H]1O)c1cc(O)c(O)c(O)c1 [compound 16]
[5]
  proteasome inhibition: not active

## CC(=O)Oc1cc(OC(C)=O)cc(C(=O)O[C@H]2Cc3ccccc3C[C@H]2OC(=O)c2cc(OC(C)=O)cc(OC(C)=O)c2)c1 [compound 8]
[1]
  inhibition of cell proliferation: 70-79%
  cell growth inhibition compared to non-acetylated precursors 5 and 7: more potent
[6]
  accumulation of ubiquitinated proteins: higher levels of ubiquitinated proteins

## O=C(O[C@H]1Cc2ccccc2C[C@H]1OC(=O)c1cc(O)c(O)c(O)c1)c1cc(O)c(O)c(O)c1 [compound 5]
[4]
  inhibition of proteasomal activity: 10-16%
  change of proteasome inhibitory activity with COMT inhibitor DNC: improved

## O=C(O[C@@H]1Cc2c(O)cc(O)cc2O[C@@H]1c1cc(O)c(O)c(O)c1)c1cc(O)c(O)c(O)c1 [EGCG, (-)-Epigallocatechin-3-gallate, reference compound]
[4]
  change of proteasome inhibitory activity with COMT inhibitor DNC: improved
[5]; Fig. 2
  inhibition of proteasomal chymotryptic activity: potently inhibited
[3]; read-out: IC50, chymotrypsin-like activity of the proteasome in vitro, in vitro
  IC50: 86 to 194 nM
